Assay [1] has as its target T1, Papain (Carica papaya) (UniProt P00784).
T1 sequence (whole entry): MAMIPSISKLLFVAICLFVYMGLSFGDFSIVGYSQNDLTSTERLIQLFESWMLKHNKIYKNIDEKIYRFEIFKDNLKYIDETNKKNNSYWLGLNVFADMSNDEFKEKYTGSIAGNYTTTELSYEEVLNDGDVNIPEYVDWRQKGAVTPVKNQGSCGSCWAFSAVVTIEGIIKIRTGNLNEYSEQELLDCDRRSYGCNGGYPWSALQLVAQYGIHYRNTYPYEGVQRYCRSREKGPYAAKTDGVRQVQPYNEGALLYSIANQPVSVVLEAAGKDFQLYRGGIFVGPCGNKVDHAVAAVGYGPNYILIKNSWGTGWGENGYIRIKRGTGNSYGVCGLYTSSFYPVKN
Put plainly: The apparent second-order rate constant for inactivation of papain enzyme. Apparent rate constant was determined from repeats of Kobs vs [I] using at least 5 values of [I] where I=0.95 mM. Put shortly: (§1)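 Papain purified from mercuripapain on Hg-Sepharose, then activated with L-cysteine for 15 min at room temperature in 50 mM K2HPO4, 1 mM EDTA, pH 6.3. Assays used 50 μM Cbz-Gly-ONp in buffer with 20% CH3CN, followed at 340 nm and corrected for spontaneous hydrolysis. Analysis was by Kitz–Wilson, with kobsd taken from slopes of semilog activity-versus-time plots.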

Assay [2] has as its target Cathepsin B (Bos taurus) (UniProt P07688). As to the kind of experiment: The apparent second-order rate constant for inactivation of bovine cathepsin B enzyme. Apparent rate constant was determined from repeats of Kobs vs [I] using at least 5 values of [I], where I=0.95 mM. Put shortly: (§2)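 Bovine spleen cathepsin B was activated with 10 mM dithiothreitol, and its active concentration was set by E-64 titration. Assays ran in 25 mM sodium acetate, 1 mM EDTA, pH 5.3, with 20% CH3CN and 80 μM Cbz-Lys-ONp, monitored at 326 nm. Inactivation was analysed by Kitz–Wilson, with kobsd from semilog plots of activity versus time.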

Assay [3] concerns the target T1, Papain (Carica papaya). As to the kind of experiment: The apparent second-order rate constant for inactivation of papain enzyme. Apparent rate constant was determined from repeats of Kobs vs [I] using at least 5 values of [I]. Put shortly: as §1
The target of assay [4] is Cathepsin B (Bos taurus) (UniProt P07688). Put plainly: Specificity constant is determined from the ratio of the inactivation rate constants (Kcat/Km)of the cathepsin B.
Assay [5] has the same target. As to the kind of experiment: The apparent second-order rate constant for inactivation of bovine cathepsin B enzyme. Apparent rate constant was determined from repeats of Kobs vs [I] using at least 5 values of [I], where I=0.2 mM. The procedure, abridged:
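Bovine spleen cathepsin B, activated with 10 mM dithiothreitol, in 25 mM sodium acetate pH 5.3 with 1 mM EDTA and 20% CH3CN (v/v). Substrate 80 μM Cbz-Lys-ONp; hydrolysis followed at 326 nm (Δε 9060 M⁻¹ cm⁻¹). Enzyme concentration set by E-64 titration. Kitz–Wilson analysis: k_obsd from slopes of semilog plots of activity vs time.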

Assay [6] has as its target T1, Papain (Carica papaya). Put plainly: Specificity constant is determined from the ratio of the inactivation rate constants (Kcat/Km)of the papaine.
The target in assay [7] is Cathepsin B (Bos taurus) (UniProt P07688). Put plainly: The apparent second-order rate constant for inactivation of bovine cathepsin B enzyme. Apparent rate constant was determined from repeats of Kobs vs [I] using at least 5 values of [I]. Put shortly: as §2
Assay [8] deals with T1, Papain (Carica papaya). Put plainly: Specificity constant is determined from the ratio of the inactivation rate constants (Kcat/Km)of the papain.
For assay [9], the target named is T1, Papain (Carica papaya). Put plainly: Specificity constant is determined from the ratio of the inactivation rate constants (Kcat/Km)of the papain.

For the compound `CC(=O)N[C@@H](Cc1ccccc1)C(=O)NN(Cc1ccccc1)C(=O)Oc1ccccc1`, the kobs/[I] was 0.3 M⁻¹ s⁻¹ in assay [1] and under 0.2 M⁻¹ s⁻¹ in [2].
Take `CC(=O)N[C@@H](Cc1ccccc1)C(=O)NNC(=O)OCC(C)C`: the k2/Ki in assay [3] came to 55 M⁻¹ s⁻¹.
As for `CC(=O)N[C@@H](Cc1ccccc1)C(=O)NN(C)C(=O)Oc1ccccc1`, the k cat/Km in [4] worked out at 18 M⁻¹ s⁻¹; in assay [6], 110 M⁻¹ s⁻¹. Moreover, the k obs / 1 in [5] stood at 18. Moreover, the k2/Ki in assay [3] was found to be 110 M⁻¹ s⁻¹.
In the case of `CC(=O)N[C@@H](Cc1ccccc1)C(=O)NNC(=O)OCC(Cl)(Cl)Cl`, the k cat/Km came out at 730 M⁻¹ s⁻¹ in assay [4] and 11800 M⁻¹ s⁻¹ in [6]. The k2/Ki came to 730 M⁻¹ s⁻¹ in assay [7] and 11800 M⁻¹ s⁻¹ in assay [3].
For the compound `COC(=O)N(C)NC(=O)[C@H](Cc1ccccc1)NC(C)=O`, the k2/Ki in assay [3] was 0.05 M⁻¹ s⁻¹.
With `CC(=O)N[C@@H](Cc1ccccc1)C(=O)NNC(=O)OCCCl`, the k2/Ki is 54 M⁻¹ s⁻¹ in assay [7] and 1150 M⁻¹ s⁻¹ in [3].
In the case of `NCCCC[C@H](NC(=O)OCc1ccccc1)C(=O)Oc1ccc([N+](=O)[O-])cc1`, the k cat/Km in assay [8] amounted to 853000 M⁻¹ s⁻¹; in assay [4] it was 776000 M⁻¹ s⁻¹.
Consider `CCOC(=O)NNC(=O)[C@H](Cc1ccccc1)NC(C)=O`, for which, in assay [3], the k2/Ki worked out at 47 M⁻¹ s⁻¹.
In the case of `CC(=O)N[C@@H](Cc1ccccc1)C(=O)NNC(=O)Oc1ccc([N+](=O)[O-])cc1`, the k2/Ki in [3] is over 70000 M⁻¹ s⁻¹.
Consider `C[C@H](NC(=O)OCc1ccccc1)C(=O)Oc1ccc([N+](=O)[O-])cc1`, for which the values for the k cat/Km in [4] and in [9] were 450000 M⁻¹ s⁻¹ and 800000 M⁻¹ s⁻¹, respectively.
In the case of `CC(=O)N[C@@H](Cc1ccccc1)C(=O)NN(C)C(=O)OCC(Cl)(Cl)Cl`, the kobs/[I] in assay [2] was 0.34 M⁻¹ s⁻¹. In addition, the k2/Ki in assay [3] was 12 M⁻¹ s⁻¹.
For the compound `CC(=O)N[C@@H](Cc1ccccc1)C(=O)NNC(=O)Nc1ccc([N+](=O)[O-])cc1`, the k2/Ki in [7] is 0 M⁻¹ s⁻¹; in assay [3], 1 M⁻¹ s⁻¹.
For `CCOC(=O)N(C)NC(=O)[C@H](Cc1ccccc1)NC(C)=O`, in assay [3], the k2/Ki was 0.05 M⁻¹ s⁻¹.
With `O=C(N[C@@H](Cc1ccccc1)C(=O)Oc1ccc([N+](=O)[O-])cc1)OCc1ccccc1`, the k cat/Km in [4] was 80000 M⁻¹ s⁻¹; in assay [9], 120000 M⁻¹ s⁻¹.
With `CC(=O)N[C@@H](Cc1ccccc1)C(=O)NNC(=O)Oc1ccccc1`, the figures for the k cat/Km in [4] and in assay [6] were 7730 M⁻¹ s⁻¹ and 67600 M⁻¹ s⁻¹, respectively. In addition, the k2/Ki is 7730 M⁻¹ s⁻¹ in assay [7] and 67600 M⁻¹ s⁻¹ in assay [3].
For the compound `CC(=O)N[C@@H](Cc1ccccc1)C(=O)NNC(N)=O`, the k2/Ki in assay [7] was 0 M⁻¹ s⁻¹; in assay [3], 4 M⁻¹ s⁻¹.
On to `COC(=O)NNC(=O)[C@H](Cc1ccccc1)NC(C)=O`, for which the k2/Ki in assay [3] came out at 19 M⁻¹ s⁻¹.
As to `CC(=O)N[C@@H](Cc1ccccc1)C(=O)NNC(=O)OCCBr`, the k2/Ki in assay [7] worked out at 90 M⁻¹ s⁻¹; in assay [3], 1250 M⁻¹ s⁻¹.
For `CC(=O)N[C@@H](Cc1ccccc1)C(=O)NNC(=O)OCc1ccccc1`, in that order: 310 M⁻¹ s⁻¹ and 30500 M⁻¹ s⁻¹.
Take `CC(=O)N[C@@H](Cc1ccccc1)C(=O)N/N=C(/N)S`: the k2/Ki in assay [3] came out at 0.03 M⁻¹ s⁻¹.

The record behind these values is ChEMBL document CHEMBL1131524, “Azapeptides as inhibitors and active site titrants for cysteine proteinases” (J Med Chem, 1998).
